Laboratory results taken from ChEMBL document CHEMBL1781886, “Monoterpenoid indole alkaloids from Gardneria ovata” (J Nat Prod, 2011).

How the values were obtained:
Assay type in all cases: functional, cell-based
[1] = system: A549; test: Cytotoxicity against human A549 cells by MTT assay
Method in brief: (§1)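 MTT viability read-out on five human cancer lines tested in parallel: breast MCF-7, hepatocellular SMMC-7721, myeloid leukemia HL-60, colon SW480 and lung A-549. IC50 derived by the Reed and Muench method.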

[2] = system: HL-60; test: Cytotoxicity against human HL60 cells by MTT assay; method in brief: as §1
[3] = system: SW480; test: Cytotoxicity against human SW480 cells by MTT assay; method in brief: as §1
[4] = system: MCF7; test: Cytotoxicity against human MCF7 cells by MTT assay; method in brief: as §1
[5] = system: SMMC-7721; test: Cytotoxicity against human SMMC7721 cells by MTT assay; method in brief: as §1

Measured: IC50

COC/C=C1\CN2[C@H]3C[C@@H]1[C@@H]1COC4=Nc5cc6c(c(O[C@@H]7O[C@H](CO)[C@@H](O)[C@H](O)[C@H]7O)c5[C@@]43C[C@@H]12)OCO6
> 40 µM: all assays above

C/C=C1/C[N+]2([O-])[C@H]3C[C@@]45C(=Nc6cc7c(c(OC)c64)OCO7)OC[C@H]3[C@H]1C[C@@H]52
> 40 µM: all assays above

COC/C=C1\C[N+]2([O-])[C@H]3C[C@@]45C(=Nc6cc7c(c(OC)c64)OCO7)OC[C@H]3[C@H]1C[C@@H]52
> 40 µM: all assays above

COc1c2c(cc3c1[C@@]14C[C@H]5[C@@H](COC1=N3)[C@H]1C[C@@H]4N5C/C1=C\CO)OCO2
> 40 µM: all assays above

C/C=C1/CN2[C@H]3C[C@@H]1[C@@H]1COC4=Nc5c(OC)cc(OC)cc5[C@@]43C[C@@H]12
> 40 µM: all assays above

C/C=C1/CN2[C@H]3C[C@@H]1[C@@H]1COC4=Nc5c(cc(OC)c(OC)c5OC)[C@@]43C[C@@H]12
> 40 µM: all assays above

COc1cc(OC)c2c(c1)[C@@]13C[C@H]4[C@@H](COC1=N2)[C@H]1C[C@@H]3N4C/C1=C\CO
> 40 µM: all assays above

C/C=C1/C[N+]2([O-])CC[C@]34C=C(CO)[C@H]1C[C@@]32Nc1ccccc14 (stereo not given in full)
> 40 µM: all assays above
